Test results published in PMC6698915 (Cancer chemotherapy and pharmacology, 2015).
Entries after “also recorded” stand apart in the source; their conditions may differ.

Legend:
[1] = tested on: patients with advanced solid tumors; details: cited from earlier work
[2] = Plasma pharmacokinetics of buparlisib, non-compartmental analysis; assay type: in vivo, human; details: oral; for AUC(0-t) / Cmax / Tmax: human, plasma; for AUC(0-t): AUC0–8 h
Outline: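 Patients on either platinum/taxane schedule received the oral PI3K-inhibitor test compound at 50 to 100 mg/day. Plasma was sampled on cycle 1/day 1 at 0, 15, 30 and 60 min and at 2, 3, 4.5, 6 and 8 h, plus day 8 pre-dose (taken as 168 h). Non-compartmental analysis: Cmax and Tmax observed; AUClast by linear trapezoidal rule; terminal rate constant by regression of the log-linear terminal phase.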

[3] = tested on: PTEN-deficient tumor; details: buparlisib plus cisplatin; cited from earlier work
[4] = tested on: patients with advanced solid tumors; test: Phase Ib 3 + 3 dose escalation: DLT, MTD and recommended phase II dose; assay type: in vivo, human
[5] = tested on: class IA PI3K paralogues (p110α, β, and δ); details: cited from earlier work
[6] = tested on: advanced solid tumors; test: Antitumor efficacy; assay type: in vivo, human
Outline: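 Open-label single-centre 3+3 trial in advanced solid tumors. Oral PI3K-inhibitor test compound was given at 50, 80 or 100 mg/day continuously. […] Imaging after each even-numbered cycle; best response per RECIST. FFPE tumor PTEN IHC scored 0/1+/2+.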

[7] = 50 mg, Group 1, 50 mg, n = 6, cycle 1/day 1, mean
[8] = 50 mg, Group 2, 50 mg, n = 4, cycle 1/day 1, mean
[9] = 80 mg, Group 1, 80 mg, n = 3, cycle 1/day 1, mean
[10] = 80 mg, Group 2, 80 mg, n = 6, cycle 1/day 1, mean
[11] = 100 mg, Group 1, 100 mg, n = 7, cycle 1/day 1, mean
[12] = 100 mg, Group 2, 100 mg, n = 4, cycle 1/day 1, mean
[13] = 25 patients measurable by RECIST, both groups

For `Nc1cc(C(F)(F)F)c(-c2cc(N3CCOCC3)nc(N3CCOCC3)n2)cn1` [buparlisib], the “maximum tolerated dose (MTD) of buparlisib monotherapy” value [1] is given as 100 mg/day, the “most common adverse events” value ([1]; monotherapy, 83 patients, dose escalation and expansion) is given as “decreased appetite, diarrhea, nausea, hyperglycemia, and rash” and the “patients with radiographic responses” value ([1]; monotherapy, among 83 patients, one confirmed, three unconfirmed) is given as “Four”. It also gave an AUC(0-t) [2, 7] of 1220 ng·h/mL, an AUC(0-t) [2, 8] of 1520 ng·h/mL and a Cmax [2, 7] of 285 ng/mL. For the same compound, the Cmax [2, 8] was 399 ng/mL, the Tmax [2, 7] was 4.83 h and the Tmax [2, 8] was 2.13 h. The AUC(0-t) [2, 9] was 2550 ng·h/mL, the AUC(0-t) [2, 10] was 1970 ng·h/mL and the Cmax [2, 10] was 555 ng/mL. It also gave a Tmax [2, 9] of 3.67 h, a Tmax [2, 10] of 2.08 h and an AUC(0-t) [2, 11] of 3460 ng·h/mL. For the same compound, the AUC(0-t) [2, 12] was 3410 ng·h/mL, the Cmax [2, 11] was 933 ng/mL and the Cmax [2, 12] was 960 ng/mL. The Tmax [2, 11] was 1.71 h, the Tmax [2, 12] was 2.38 h and the “plasma exposure to buparlisib versus dose” value ([2]; 50 to 100 mg, with carboplatin + paclitaxel, Groups 1 and 2) was “dose-related increases in plasma exposure”. For the same compound, the “effect of combination in PTEN-deficient xenograft” value [3] was “synthetic lethality was achieved”, the DLTs ([4]; Group 1, DL2 buparlisib 80 mg/day, three patients) was “no DLTs” and the DLTs ([4]; Group 1, DL3 buparlisib 100 mg/day, six evaluable subjects) was “no DLTs”. For the same compound, the DLT description ([4]; Group 1, dose level 1, 50 mg/day, NSCLC, 50 F) was “Grade 3 alkaline phosphatase elevation”, the MTD for buparlisib ([4]; Group 1: carboplatin AUC 5 + paclitaxel 175 mg/m^2 day 1, 21-day cycle, pegfilgrastim) was 100 mg/day and the “phase II recommended dose of buparlisib” value ([4]; Group 1 regimen) was 100 mg/day. The DLTs ([4]; Group 2, DL1 buparlisib 50 mg/day, three patients) was “no DLTs”, the DLTs ([4]; Group 2, DL2 buparlisib 80 mg/day, first three patients) was “no DLTs” and the “subjects who completed cycle 1 without DLT” value ([4]; Group 2, DL2 buparlisib 80 mg/day, six enrolled) was “five of six”. For the same compound, the DLT description ([4]; Group 2, dose level 3, 100 mg/day, NPC, 50 M) was “Grade 3 uncomplicated neutropenia >7 days”, the DLT description ([4]; Group 2, dose level 3, 100 mg/day, thyroid cancer, 61 F) was “Grade 3 uncomplicated neutropenia with grade 2 thrombocytopenia >7 days” and the MTD for buparlisib ([4]; Group 2: carboplatin AUC 5 day 1 + paclitaxel 80 mg/m^2 days 1, 8, 15, 28-day cycle, no growth factor) was 80 mg/day. The “phase II recommended dose of buparlisib” value ([4]; Group 2 regimen) was 80 mg/day, the “inhibition of class IA PI3K paralogues” value [5] was “potently inhibits” and the “best response: confirmed partial response (PR)” value [6, 13] was “four”. The “best response: progression of disease” value [6, 13] was “three”, the “confirmed objective response rate” value ([6]; 25 patients with measurable disease, Groups 1 and 2 (1 CR, 4 PRs; 5/25)) was 20% and the “patients with reductions in measurable disease of at least 20 % and/or at least six cycles” value ([6]; of patients who completed at least one cycle (18/25)) was 72%. For the same compound, the “patients with reductions in measurable disease of at least 20 % and/or at least six cycles” value ([6]; of patients who received any study treatment (18/30)) was 60%, the “duration of disease control” value ([6]; one person, metastatic parotid carcinoma to bone, loss of PTEN expression, Group 2) was “approximately 20 months” and the alkaline phosphatase nadir ([6]; same parotid carcinoma patient, baseline 236, normal range 45–129 U/L) was 80 U/L. For the same compound, the “outcome in patients with loss of PTEN expression” value ([6]; three patients, PTEN IHC score = 0) was “all derived clinical benefit from treatment; also recorded: experienced objective radiographic tumor reductions or clinical benefit”.
